Source: ChEMBL document CHEMBL3797067, “Part 3: Notch-sparing γ-secretase inhibitors: SAR studies of 2-substituted aminopyridopyrimidinones” (Bioorg Med Chem Lett, 2016)
Activity calls are given as the source filed them. No cut-off for these calls is given here.

How the values were obtained:
[1] = target: T1, Gamma-secretase (Homo sapiens) (UniProt Q96BI3+Q9NZ42+Q8WW43+P49768+Q92542+P49810); experiment: Inhibition of human gamma-secretase assessed as inhibition of amyloid beta 40 production using recombinant APP C100FLAG as substrate at 100 uM after 4 hrs by ELISA relative to control; assay type: protein-complex assay
Procedure, shortened: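 Purified human γ-secretase complex incubated with recombinant C100 FLAG substrate in 0.2% CHAPSO/HEPES, pH 7.5. Compound added from DMSO stock to a final 100 μM with 1% final DMSO. Reaction run 4 h at 37°C and stopped with 0.5% SDS. Aβ40 quantified by specific ELISA and expressed as percent inhibition versus DMSO control.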

[2] = target: T1, Gamma-secretase (Homo sapiens); experiment: Inhibition of human gamma-secretase assessed as inhibition of notch1 processing at 100 uM using N100Flag as substrate by western blot analysis; assay type: protein-complex assay
[3] = target: T1, Gamma-secretase (Homo sapiens); experiment: Inhibition of gamma-secretase (unknown origin) assessed as inhibition of amyloid beta 42 production at 100 uM by cell-based assay
[4] = Metabolic stability of the compound in rat liver microsomes assessed as parent compound remaining after 60 mins; assay type: ADME; details: read-out: Stability
[5] = Protein binding in human plasma; assay type: ADME, cell-free; details: read-out: PPB (converted)
[6] = Permeability of the compound from apical to basolateral side; assay type: ADME; details: not told; read-out: permeability
[7] = Metabolic stability of the compound in human liver microsomes assessed as parent compound remaining after 60 mins; assay type: ADME; details: read-out: Stability
[8] = Lipophilicity, logD of the compound; assay type: physicochemical; details: octanol/water
Gamma-secretase = experiment: Inhibition of gamma-secretase (unknown origin) assessed as inhibition of amyloid beta 42 production by cell-based assay; parameters: species or system Homo sapiens

SMILES | inhibition [1] [%] | inhibition [2] | also measured
Cn1c(=O)c(-c2c(Cl)cccc2Cl)cc2cnc(N3CCN(c4ccccn4)CC3)nc21 | 0 |  | 
Cn1c(=O)c(-c2c(Cl)cccc2Cl)cc2cnc(NCc3ccccn3)nc21 | 59 | inactive | 
CN(CCc1ccccc1)c1ncc2cc(-c3c(Cl)cccc3Cl)c(=O)n(C)c2n1 | 48 | inactive | 
Cn1c(=O)c(-c2ccc(Cl)cc2)cc2cnc(N3CCN(c4ccc(F)cc4)CC3)nc21 | 0 |  | 
CC(C)N(Cc1ccc(Cl)c(Cl)c1)c1ncc2cc(-c3c(Cl)cccc3Cl)c(=O)n(C)c2n1 | 50 | inactive | 
Cn1c(=O)c(-c2c(Cl)cccc2Cl)cc2cnc(N3CCN(c4ncccn4)CC3)nc21 | 0 |  | 
Cn1c(=O)c(-c2ccc(C(C)(C)C)cc2)cc2cnc(N3CCN(c4ccc(F)cc4)CC3)nc21 | 2 |  | 
CCCCCCNc1ncc2cc(-c3c(Cl)cccc3Cl)c(=O)n(C)c2n1 | 53 | Active | 
Cn1c(=O)c(-c2c(Cl)cccc2Cl)cc2cnc(N3CCN(Oc4cccnc4)CC3)nc21 | 0 |  | inhibition [3]: 0%
CN1CCN(c2ncc3cc(-c4c(Cl)cccc4Cl)c(=O)n(C)c3n2)CC1 | 0 | inactive | inhibition [3]: 7%
CSc1cccc(Nc2ncc3cc(-c4c(Cl)cccc4Cl)c(=O)n(C)c3n2)c1 | 0 | inactive | 
CC(C)Nc1ncc2cc(-c3c(Cl)cccc3Cl)c(=O)n(C)c2n1 | 0 | inactive | 
CC(C)N(Cc1ccccc1)c1ncc2cc(-c3c(Cl)cccc3Cl)c(=O)n(C)c2n1 | 90 | inactive | remaining at 1 h [4]: 4%; fraction unbound [5]: 0.057; Papp A→B [6]: 2.3 ×10⁻⁶ cm/s; remaining at 1 h [7]: 72%; logD [8]: > 4
Cn1c(=O)c(-c2c(Cl)cccc2Cl)cc2cnc(Nc3ccccc3)nc21 | 26 |  | 
Cn1c(=O)c(-c2c(Cl)cccc2Cl)cc2cnc(NCc3ccccc3)nc21 | 0 |  | 
Cn1c(=O)c(-c2c(Cl)cccc2Cl)cc2cnc(N3CCN(CC4CCCO4)CC3)nc21 (configuration not stated) | 0 |  | 
CC(C)N(Cc1cc(F)cc(F)c1)c1ncc2cc(-c3c(Cl)cccc3Cl)c(=O)n(C)c2n1 | 73 | Active | 
Cn1c(=O)c(-c2c(F)cccc2F)cc2cnc(N3CCN(c4ccc(F)cc4)CC3)nc21 | 20 | Active | 
Cn1c(=O)c(-c2c(Cl)cccc2Cl)cc2cnc(N3CCN(c4ccc(F)cc4)CC3)nc21 | 68 | inactive | remaining at 1 h [4]: 72%; fraction unbound [5]: 0.011; IC50 (Gamma-secretase): 2.7 µM; Papp A→B [6]: 0.1 ×10⁻⁶ cm/s; remaining at 1 h [7]: 74%; logD [8]: > 4
Cn1c(=O)c(-c2ccccc2)cc2cnc(N3CCN(c4ccc(F)cc4)CC3)nc21 | 14 | Active | 
Cn1c(=O)c(-c2c(Cl)cccc2Cl)cc2cnc(Nc3ccc(C(F)(F)F)cc3)nc21 | 12 |  | 
Cn1c(=O)ccc2cnc(N3CCN(c4ccc(F)cc4)CC3)nc21 | 0 |  | 
CSc1ccc(Nc2ncc3cc(-c4c(Cl)cccc4Cl)c(=O)n(C)c3n2)cc1 | 47 | inactive | IC50 (Gamma-secretase): 26 µM
COc1ccc(Nc2ncc3cc(-c4c(Cl)cccc4Cl)c(=O)n(C)c3n2)cc1 | 47 | inactive | 
